Values after ≈ are worked out from the molar mass of the structure shown.
Columns and labels:
Format in all cases: functional
Pseudomonas aeruginosa [1] = assay: Inhibition of MexAB-OprM efflux pump expression in Pseudomonas aeruginosa TNP090 mutant harboring las and rhl gene at 1 ug/ml by Cat-2,3-diO reporter gene assay relative to untreated control; details: values are per cent of control
Procedure, shortened: (§1)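 Overnight TNP090 (mexB::xylE reporter) preculture diluted 10,000-fold into fresh medium with or without antibiotic, dosed as fractions of the TNP090 MIC. Shaken at 200 rpm, 37°C, for 9 h to A600 ~1.5 (early stationary phase). Extracts made by French press at 130 MPa, then centrifuged at 13,000 × g. Cat-2,3-diO activity expressed relative to drug-free culture.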

Pseudomonas aeruginosa [2] = assay: Inhibition of MexAB-OprM efflux pump expression in Pseudomonas aeruginosa TNP090 mutant harboring las and rhl gene at 1 ug/ml after 7.5 hrs by Cat-2,3-diO reporter gene assay relative to untreated control; details: TNP090, 7.5 h
Procedure, shortened: (§2)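 Overnight TNP090 preculture diluted 100,000-fold (A600 3 × 10−5) in LB with or without 1 μg/ml azithromycin. Grown at 37°C with 200 rpm rotation and harvested at 5.5 h (AZM) or 4.5 h (drug-free), then at +2, +4 and +6 h. French-press extracts (130 MPa ×3), 13,000 × g supernatant assayed for Cat-2,3-diO. 1 unit = 1 nmol substrate/min/mg protein. Representative of repeated experiments.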

Pseudomonas aeruginosa [3] = assay: Inhibition of MexAB-OprM efflux pump expression in Pseudomonas aeruginosa TNP090 mutant harboring las and rhl gene at 1 ug/ml after 5.5 hrs by Cat-2,3-diO reporter gene assay relative to untreated control; details: TNP090, 5.5 h; procedure, shortened: as §2
Pseudomonas aeruginosa [4] = assay: Inhibition of MexAB-OprM efflux pump expression in Pseudomonas aeruginosa at 1.0 ug/ml
Procedure, shortened: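 TNP090 (las+ rhl+, mexB::xylE reporter) overnight culture was diluted 100,000-fold (A600 3 × 10−5) into LB with or without 1 μg/ml azithromycin and shaken at 200 rpm, 37°C. Cells were harvested at ~4.5 h (drug-free) or 5.5 h (drug), then at plus 2, 4 and 6 h. Cat-2,3-diO activity was measured in French-press extracts (1 unit = 1 nmol substrate/min/mg protein). Results are representative of repeated experiments.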

Pseudomonas aeruginosa [5] = assay: Inhibition of MexAB-OprM efflux pump expression in Pseudomonas aeruginosa TNP090 mutant harboring las and rhl gene at 1 ug/ml after 9.5 hrs by Cat-2,3-diO reporter gene assay relative to untreated control; details: TNP090, 9.5 h; procedure, shortened: as §2
Pseudomonas aeruginosa [6] = assay: Inhibition of MexAB-OprM efflux pump expression in Pseudomonas aeruginosa TNP090 mutant harboring las and rhl gene at 0.125 ug/ml by Cat-2,3-diO reporter gene assay relative to untreated control; details: values are per cent of control; procedure, shortened: as §1
Pseudomonas aeruginosa [7] = assay: Inhibition of MexAB-OprM efflux pump expression in rhl1 deficient Pseudomonas aeruginosa TNP092 at 1 ug/ml after 9 hrs by Cat-2,3-diO reporter gene assay; details: TNP092, 9 h, values are per cent of control
Procedure, shortened: (§3)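 Reporter strains lacking lasI, rhlI or both were diluted 10,000-fold from overnight culture into fresh medium with or without 1 μg/ml azithromycin. Cultures were shaken at 200 rpm, 37°C for 9 h (A600 ~1.5, early stationary phase). Cat-2,3-diO activity was assayed in cell extracts and […].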

Pseudomonas aeruginosa [8] = assay: Antibacterial activity against Pseudomonas aeruginosa TNP090 harboring chromosomal mexB::xylE fusion construct by agar dilution method
Procedure, shortened: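 Agar dilution MIC on Mueller-Hinton agar; inoculum 5 × 10^3 cells per spot.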

Pseudomonas aeruginosa [9] = assay: Inhibition of MexAB-OprM efflux pump expression in las1 deficient Pseudomonas aeruginosa TNP091 at 1 ug/ml after 9 hrs by Cat-2,3-diO reporter gene assay; details: TNP091, 9 h, values are per cent of control; procedure, shortened: as §3
Pseudomonas aeruginosa [10] = assay: Inhibition of MexAB-OprM efflux pump expression in Pseudomonas aeruginosa TNP090 mutant harboring las and rhl gene at 0.5 ug/ml by Cat-2,3-diO reporter gene assay relative to untreated control; details: values are per cent of control; procedure, shortened: as §1
Pseudomonas aeruginosa [11] = assay: Inhibition of MexAB-OprM efflux pump expression in Pseudomonas aeruginosa TNP090 mutant harboring las and rhl gene at 1 ug/ml after 11.5 hrs by Cat-2,3-diO reporter gene assay relative to untreated control; details: TNP090, 11.5 h; procedure, shortened: as §2
Pseudomonas aeruginosa [12] = assay: Inhibition of MexAB-OprM efflux pump expression in las1 and rhl1 deficient Pseudomonas aeruginosa TNP093 at 1 ug/ml after 9 hrs by Cat-2,3-diO reporter gene assay; details: TNP093, 9 h, values are per cent of control; procedure, shortened: as §3
Pseudomonas aeruginosa [13] = assay: Inhibition of MexAB-OprM efflux pump expression in Pseudomonas aeruginosa TNP090 mutant harboring las and rhl gene at 0.25 ug/ml by Cat-2,3-diO reporter gene assay relative to untreated control; details: values are per cent of control; procedure, shortened: as §1
Pseudomonas aeruginosa [14] = assay: Inhibition of MexAB-OprM efflux pump expression in Pseudomonas aeruginosa TNP090 mutant harboring las and rhl gene at 1 ug/ml by Cat-2,3-diO reporter gene assay; procedure, shortened: as §2
Pseudomonas aeruginosa [15] = assay: Antibacterial activity against Pseudomonas aeruginosa PAO4290 selected after 1.0 ug/ml of azithromycin by agar dilution method
Procedure, shortened: (§4)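 Agar dilution on Mueller-Hinton agar with an inoculum of 150 CFU/5 μl per spot. Plates were run with or without 1.0 μg/ml azithromycin incorporated in the agar, and MIC was read for each strain.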

Pseudomonas aeruginosa [16] = assay: Antibacterial activity against Pseudomonas aeruginosa TNP030 selected after 1.0 ug/ml of azithromycin by agar dilution method; procedure, shortened: as §4
Pseudomonas aeruginosa [17] = assay: Antibacterial activity against MeXAB-OprM deficient Pseudomonas aeruginosa TNP077 by agar dilution method; procedure, shortened: as §4
Pseudomonas aeruginosa [18] = assay: Antibacterial activity against Pseudomonas aeruginosa TNP030 by agar dilution method; procedure, shortened: as §4
Pseudomonas aeruginosa [19] = assay: Antibacterial activity against MeXAB-OprM deficient Pseudomonas aeruginosa TNP077 selected after 1.0 ug/ml of azithromycin by agar dilution method; procedure, shortened: as §4
Pseudomonas aeruginosa [20] = assay: Antibacterial activity against Pseudomonas aeruginosa PAO4290 by agar dilution method; procedure, shortened: as §4
Pseudomonas aeruginosa [21] = assay: Inhibition of MexAB-OprM efflux pump expression in Pseudomonas aeruginosa TNP090 mutant harboring las and rhl gene at 0.03 ug/ml by Cat-2,3-diO reporter gene assay relative to untreated control; details: values are per cent of control; procedure, shortened: as §1
Pseudomonas aeruginosa [22] = assay: Inhibition of MexAB-OprM efflux pump expression in Pseudomonas aeruginosa TNP090 mutant harboring las and rhl gene at 0.06 ug/ml by Cat-2,3-diO reporter gene assay relative to untreated control; details: values are per cent of control; procedure, shortened: as §1
Pseudomonas aeruginosa [23] = assay: Inhibition of MexAB-OprM efflux pump expression in Pseudomonas aeruginosa TNP090 mutant harboring las and rhl gene at 0.016 ug/ml by Cat-2,3-diO reporter gene assay relative to untreated control; details: values are per cent of control; procedure, shortened: as §1

SMILES	MIC (Pseudomonas aeruginosa [15]) [µg/mL]	MIC (Pseudomonas aeruginosa [16]) [µg/mL]	MIC (Pseudomonas aeruginosa [17]) [µg/mL]	MIC (Pseudomonas aeruginosa [18]) [µg/mL]	MIC (Pseudomonas aeruginosa [19]) [µg/mL]	MIC (Pseudomonas aeruginosa [20]) [µg/mL]	other results
CC[C@H]1OC(=O)[C@H](C)[C@@H](O[C@H]2C[C@@](C)(OC)[C@@H](O)[C@H](C)O2)[C@H](C)[C@@H](O[C@@H]2O[C@H](C)C[C@H](N(C)C)[C@H]2O)[C@](C)(O)C[C@@H](C)CN(C)[C@H](C)[C@@H](O)[C@]1(C)O [AZITHROMYCIN]							response, % of control at 1 µg/mL (Pseudomonas aeruginosa [1]): 37%; inhibition at 1 µg/mL (Pseudomonas aeruginosa [2]): -73%; inhibition at 1 µg/mL (Pseudomonas aeruginosa [3]): -30.9%; inhibition at 1 µg/mL (Pseudomonas aeruginosa [4]): 70%; inhibition at 1 µg/mL (Pseudomonas aeruginosa [5]): -70.2%; response, % of control at 0.125 µg/mL (Pseudomonas aeruginosa [6]): 85%; response, % of control at 1 µg/mL (Pseudomonas aeruginosa [7]): 90%; MIC (Pseudomonas aeruginosa [8]): 6.25 µg/mL (≈ 8.34 µM); response, % of control at 1 µg/mL (Pseudomonas aeruginosa [9]): 99%; response, % of control at 0.5 µg/mL (Pseudomonas aeruginosa [10]): 65%; inhibition at 1 µg/mL (Pseudomonas aeruginosa [11]): -63%; response, % of control at 1 µg/mL (Pseudomonas aeruginosa [12]): 100%; response, % of control at 0.25 µg/mL (Pseudomonas aeruginosa [13]): 78%; Activity (Pseudomonas aeruginosa [14]): 44.3
C[C@H]1[C@H](NC(=O)/C(=N\OC(C)(C)C(=O)O)c2csc(N)n2)C(=O)N1S(=O)(=O)O [AZTREONAM]	1.56	12.5	0.1 (≈ 0.23 µM)	12.5 (≈ 28.7 µM)	0.1	3.12 (≈ 7.17 µM)	
CC1(C)S[C@@H]2[C@H](NC(=O)C(C(=O)O)c3ccccc3)C(=O)N2[C@H]1C(=O)O (stereo partly specified) [CARBENICILLIN]	12.5	200	0.78 (≈ 2.06 µM)	200 (≈ 529 µM)	1.56	50 (≈ 132 µM)	
CC(C)(O/N=C(\C(=O)N[C@@H]1C(=O)N2C(C(=O)[O-])=C(C[n+]3ccccc3)CS[C@H]12)c1csc(N)n1)C(=O)O [CEFTAZIDIME]	1.56	3.13	0.39 (≈ 0.714 µM)	3.13 (≈ 5.73 µM)	0.39	1.56 (≈ 2.85 µM)	
O=C(N[C@H](CO)[C@H](O)c1ccc([N+](=O)[O-])cc1)C(Cl)Cl [CHLORAMPHENICOL]	6.25	200	0.39 (≈ 1.21 µM)	200 (≈ 619 µM)	0.39	25 (≈ 77.4 µM)	
C[C@@H](O)[C@H]1C(=O)N2C(C(=O)O)=C(SCCNC=N)C[C@H]12 [IMIPENEM ANHYDROUS]	0.78	0.78	0.78 (≈ 2.61 µM)	0.78 (≈ 2.61 µM)	0.78	0.78 (≈ 2.61 µM)	
CO[C@@H]1[C@@H](OC(N)=O)[C@@H](O)[C@H](Oc2ccc3c(O)c(NC(=O)c4ccc(O)c(CC=C(C)C)c4)c(=O)oc3c2C)OC1(C)C [NOVOBIOCIN]	200	> 1200	12.5 (≈ 20.4 µM)	> 1200	12.5	800 (≈ 1310 µM)	
CC1COc2c(N3CCN(C)CC3)c(F)cc3c(=O)c(C(=O)O)cn1c23 (stereo unspecified) [OFLOXACIN]	0.78	> 1.56	0.05 (≈ 0.138 µM)	> 1.56	0.05	0.78 (≈ 2.16 µM)	
CN(C)[C@@H]1C(O)=C(C(N)=O)C(=O)[C@@]2(O)C(O)=C3C(=O)c4c(O)cccc4[C@@](C)(O)[C@H]3C[C@@H]12 [TETRACYCLINE]	3.13	50	0.39 (≈ 0.878 µM)	50 (≈ 113 µM)	0.39	12.5 (≈ 28.1 µM)	response, % of control at 0.125 µg/mL (Pseudomonas aeruginosa [6]): 51%; response, % of control at 0.03 µg/mL (Pseudomonas aeruginosa [21]): 94%; response, % of control at 0.06 µg/mL (Pseudomonas aeruginosa [22]): 69%; response, % of control at 0.016 µg/mL (Pseudomonas aeruginosa [23]): 103%

Source: ChEMBL document CHEMBL1275516, “Macrolide antibiotic-mediated downregulation of MexAB-OprM efflux pump expression in Pseudomonas aeruginosa” (2008)
